Bioassay records from PubChem BioAssay.
In the library only some 1.4% were active in any assay of this set; here they are far more common.
PG9 binder: small molecules binding HIV-1 gp120 antibody PG9 | hit rate 0.43% among 360,000 | TR-FRET gp120-PG9 antibody binding | inhibition, % at 6.7 µM | AID 624416; in the data active means inhibition above about 8.5%
NR2E3 ag-1: NR2E3 (human) agonism | GST-NR2E3/biotin-RetCOR TR-FRET, 1536-well | AID 2300 | hit rate 0.12% among 320,000 | inhibition of corepressor binding, % at 4.78 µM;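 active means percent inhibition above the cutoff of mean plus 3 SD of all tested compounds, set per screening campaign, cut at about 20% in these data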;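 further: 0% = DMSO wells and 100% = biotin wells as full block of FRET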
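Material: NR2E3–RetCOR corepressor complex | Quantity: 1.35 nM GST-tagged NR2E3 final | Schedule: 5 h at 4 °C | Replication: Singlicate compound wells | Reagent: RetCOR corepressor, biotinylated, 7 nM | Controls: Biotin wells as high control, 0.6% DMSO wells as low control | Signal: TR-FRET, Eu(K)-anti-GST donor, streptavidin-D2 acceptor, ex 340, em 617/671 nm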
NR2E3 ag-2: human photoreceptor-specific nuclear receptor agonism; Q9Y5X4; CHO-S Gal4-NCOR/VP16-NR2E3 two-hybrid, luciferase; inhibition of corepressor binding, % at 3.98 µM; hit rate 0.35% among 360,000; AID 602229;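 active means inhibition above the mean of all tested compounds plus 3 SD, cut at about 70% in these data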;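 further: 0% = DMSO with NR2E3 transfected cells and 100% = cells lacking NR2E3 construct; higher means lower luciferase signal from less NR2E3 corepressor binding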
Rev-erbA mod: modulates human Rev-erb alpha binding to DNA. P20393. activity, % at 10 µM. Rev-erbα–FITC-DNA binding, fluorescence polarization, 90 min. AID 1259318. hit rate 0.79% among 370,000;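 active means activity above about 14%, limit read from the data; passing the limit was not always enough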;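 further: 0% = DMSO wells with 35 nM protein and 100% = DMSO wells with 750 nM protein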
Target sequence (P20393 whole entry, looked up): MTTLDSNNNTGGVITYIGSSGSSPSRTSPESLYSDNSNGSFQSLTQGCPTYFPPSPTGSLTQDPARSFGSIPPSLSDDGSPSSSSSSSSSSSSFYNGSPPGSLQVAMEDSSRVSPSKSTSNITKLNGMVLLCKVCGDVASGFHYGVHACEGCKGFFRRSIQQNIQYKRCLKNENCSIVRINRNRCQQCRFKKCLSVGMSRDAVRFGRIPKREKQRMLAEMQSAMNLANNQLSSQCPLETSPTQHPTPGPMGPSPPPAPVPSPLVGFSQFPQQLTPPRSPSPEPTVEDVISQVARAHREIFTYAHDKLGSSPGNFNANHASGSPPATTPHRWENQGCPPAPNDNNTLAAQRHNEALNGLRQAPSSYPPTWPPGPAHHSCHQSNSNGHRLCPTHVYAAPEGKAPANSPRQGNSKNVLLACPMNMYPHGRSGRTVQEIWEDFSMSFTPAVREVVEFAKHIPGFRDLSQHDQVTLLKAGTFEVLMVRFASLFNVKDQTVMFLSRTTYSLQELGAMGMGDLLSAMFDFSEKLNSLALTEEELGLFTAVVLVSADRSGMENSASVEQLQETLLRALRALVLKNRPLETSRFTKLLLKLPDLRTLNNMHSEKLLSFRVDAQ
NR2E3 ag confirm: NR2E3 agonism confirmed in two-hybrid assay; inhibition, % at 3.98 µM; hit rate 51% among 2,300; CHO-S mammalian two-hybrid NR2E3-NCOR, luciferase luminescence; shares compounds with NR2E3 ag-2; AID 624378;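 active means average inhibition above a cutoff equal to the mean inhibition of all tested compounds plus one SD, cut at about 70% in these data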;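 further: 0% = DMSO in NR2E3 cells and 100% = DMSO in cells lacking NR2E3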
GAL4-VP16 luc: counter-screen for NR2E3 agonists: GAL4-VP16 reporter inhibitors. shares compounds with NR2E3 ag-2. CHO-S GAL4-VP16 luciferase reporter, luminescence. inhibition, % at 3.98 µM. hit rate 29% among 2,300;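 active means mean inhibition above a cutoff equal to the average over all tested compounds plus one standard deviation, cut at about 70% in these data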;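 further: luciferase from a UAS reporter driven by GAL4-VP16 transactivation; 0% = DMSO with VP16-transfected cells and 100% = DMSO with cells lacking VP16; higher means less reporter light so more repression of VP16 activity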
An asterisk follows results filed as active; x = no result shown.

SMILES | PG9 binder | NR2E3 ag-1 | NR2E3 ag-2 | Rev-erbA mod | NR2E3 ag confirm | GAL4-VP16 luc
COCCNC(=O)C1(C)CCN(Cc2csc(-c3ccc(Cl)cc3)n2)C1 (stereo not drawn) | 0 | x | -15 | 7 | x | x
O=C(CSc1nnnn1C1CCCCC1)Nc1ccccc1F | -2 | 0 | 5 | -3 | x | x
COc1cccc2sc(N3CCN(C(=O)c4ccc([N+](=O)[O-])o4)CC3)nc12 | x | 1 | 63 | x | 42 | 34
c1ccc(-c2nc(NCc3ccco3)c3ccccc3n2)nc1 | -2 | 0 | 83* | -2 | 11 | -2
O=C1c2ccccc2NC(c2ccc(-c3cccc(F)c3)o2)N1O (stereo not drawn) | -1 | -3 | -125 | -20 | x | x
COc1ccc(S(=O)(=O)N2CCC(C(=O)NCCC(=O)NCc3ccccn3)CC2)cc1 | -1 | x | -12 | 4 | x | x
C[C@H](O)[C@@H]1CN2CCc3c([nH]c4c(-c5ccccc5)cccc34)[C@@H]2C[C@@H]1N(C)CC1CCCCC1 | x | x | x | -2 | x | x
COC(=O)[C@]12C[C@H](CC(=O)N3CCCCC3)C(=O)N(Cc3ccc(Cl)cc3Cl)C1=C[C@H](C1CCCC1)O[C@@H]2C | x | x | x | 7 | x | x
COCCN(C[C@@H]1[C@H](c2ccccc2)[C@H](CO)N1c1nc(C)c(C)s1)S(=O)(=O)c1ccccc1[N+](=O)[O-] | x | x | x | 7 | x | x
CC(C)COc1ccc(S(=O)(=O)NNC(=O)c2cc3ccccc3o2)cc1 | -2 | 0 | 75* | 0 | 76* | 68
CC(C)C(NC(=O)Cc1ccccc1)C(=O)N1CCN(c2cccc(Cl)c2)CC1 (stereo not drawn) | 1 | 0 | 63 | -2 | 65 | 42
CCC(=O)c1ccccc1OCC(=O)Nc1c(C)cccc1C | 1 | 0 | -4 | 3 | x | x
CNC(=S)N/N=C/c1cc(Br)cc(Br)c1O | 0 | 4 | 89* | 0 | -16 | -24
O=C(Cc1ccc(S(=O)(=O)N2CCOCC2)s1)N1CCN(c2cccc(C(F)(F)F)c2)CC1 | x | -1 | 72* | x | 81* | 61
Nc1ccn([C@@H]2O[C@H](C(=O)NCC(=O)N3CCOCC3)[C@@H](O)[C@H]2O)c(=O)n1 | -2 | x | x | -6 | x | x
Cc1cc(-c2cc(C(=O)O)c3ccccc3n2)c(C)s1 | 0 | 2 | 3 | -4 | x | x
CCOC(=O)[C@@]12CN(C(=O)OC(C)(C)C)CC=C1N(Cc1ccc(OC)cc1)C(=O)[C@H]2CC(=O)N1CCN(C(=O)C2CC2)CC1 | x | x | x | 1 | x | x
CC(CCN1CCC(C(O)(c2ccccc2)c2ccccc2)CC1)Oc1cc(F)cc(C#N)c1 (stereo not drawn) | x | x | x | 4 | x | x
Nc1[nH]c(C(=O)c2ccccc2)c(-c2ccc3c(c2)OCO3)c1C(=O)NCCc1c[nH]c2ccccc12 | 0 | x | x | 2 | x | x
CC1(c2nnnn2Cc2ccccc2)CCSCC(=O)N1Cc1cccs1 (stereo not drawn) | x | x | x | -4 | x | x
CCCCOCCCNC(=O)C[C@H]1C[C@@]2(C(=O)OC)C(=C[C@H](C(C)C)O[C@@H]2C2CC2)N(Cc2ccc3c(c2)OCO3)C1=O | x | x | x | 2 | x | x
CNC(=O)c1ccsc1NC(=O)c1ccc(S(=O)(=O)N2CCCc3ccccc32)cc1 | 1 | 0 | -7 | -3 | x | x
Cc1ccc2nc(NC(=O)COC(=O)CSc3nc(C)cc(C)n3)sc2c1 | -1 | 0 | -40 | -4 | x | x
O=S1(=O)c2ccc(Br)cc2OC[C@H](Cc2ccccc2)N1Cc1cn(CCC2OCCO2)nn1 | x | x | x | 0 | x | x
COc1ccc(/C=N\NC(=O)c2ccccc2Br)cc1COc1c(F)c(F)cc(F)c1F | 3 | 0 | 49 | 13 | 35 | 51
SMILES | PG9 binder | NR2E3 ag-1 | NR2E3 ag-2 | Rev-erbA mod | NR2E3 ag confirm | GAL4-VP16 luc
O=C(Sc1cccc2cccnc12)c1ccccc1Br | -2 | -5 | 100* | 18 | -24 | -39
N#C/C(=C\c1ccc(Sc2nc3ccccc3[nH]2)o1)c1ccccc1 | -3 | -2 | 73* | 1 | 82* | 56
Cc1ccc2nc(N3C(=O)C(O)=C(C(=O)c4cc5ccccc5o4)C3c3cccs3)sc2c1 (stereo not drawn) | x | 7 | -124 | x | x | x
COc1ccccc1NC(=O)c1nnn(CC(=O)Nc2cc(C)cc(C)c2)c1N | -1 | 2 | 0 | -3 | x | x
O=C(c1cc(S(=O)(=O)N2CCN(c3ccccc3)CC2)ccc1Cl)N1CCCCCCC1 | 1 | 3 | 67 | 0 | 79* | 48
CCCC[C@@H]1C=C(C(=O)O)[C@H](c2ccc(C)cc2)N1S(=O)(=O)c1ccc(C)cc1 | -1 | x | 9 | 6 | x | x
COCCCN1CCC2(CCC(c3ccccc3)CC2)C1=O (stereo not drawn) | x | x | x | 2 | x | x
COc1ccc(N2CCN(CCCNC(=O)COc3ccc(C)cc3)CC2)cc1 | x | x | x | -13 | x | x
CCN(CC)S(=O)(=O)c1cccc(NC(=O)CNc2cccc(S(=O)(=O)N3CCCC3)c2)c1 | 0 | 0 | 85* | 3 | 80* | 61
COc1ccc(-c2cc(C(=O)NN=Cc3ccc(O)c(OC)c3)[nH]n2)cc1 | x | x | x | 0 | x | x
CCCCCCCCCn1c2c(c(=N)c3c1CCC3)CCCC2 | x | x | 95* | x | 98* | 96*
Cc1ccc(CNS(=O)(=O)c2ccc3c(c2)NC(=O)C(C)S3)cc1 (stereo not drawn) | 1 | 1 | 53 | -1 | 46 | 46
Cc1cc2nc3c(=O)[nH]c(=O)nc-3n(C[C@@H](O)[C@@H](O)[C@@H](O)COP(=O)(O)O)c2cc1C | x | x | x | 5 | x | x
COc1ccc(-c2ocnc2C(=O)NCc2nn(-c3ccccc3)nc2C)cc1 | 2 | 2 | 56 | 3 | 87* | 72*
C[C@@H]1CN([C@@H](C)CO)C(=O)CCCn2cc(nn2)CO[C@H]1CN(C)S(=O)(=O)c1ccc2ccccc2c1 | 1 | x | -6 | 2 | x | x
CCC(Cc1ccccc1)NS(=O)(=O)c1ccc2c(c1)NC(=O)C(C)S2 (stereo not drawn) | 1 | 4 | 49 | -3 | 62 | 50
CCc1nc(SCC#N)c(C#N)cc1C | x | 1 | x | x | x | x
Cc1ccc(-n2nc3c(=O)n(CCCC(=O)NCc4cccc(F)c4)nc(C)c3c2C)cc1 | 0 | -1 | 52 | -1 | 20 | 39
COc1cccc(CNC(=O)[C@H](C)NC(=O)N2CC(=O)Nc3ccccc32)c1 | -2 | x | 2 | -1 | x | x
O=S(=O)(c1ccccc1C(F)(F)F)N1CCN(c2ncnc3sccc23)CC1 | 0 | x | 60 | -5 | 67 | 51
COCCNC(=O)CSCc1nc(-c2ccc(SC)cc2)oc1C | 3 | 3 | 92* | -2 | 85* | 86*
COc1ccc2cc1Oc1cc3c(cc1OC)CC[N+](C)(C)[C@H]3Cc1ccc(cc1)Oc1c(OC)c(OC)cc3c1[C@@H](C2)[N+](C)(C)CC3 | x | x | x | -4 | x | x
Cc1ccc(CC#N)c(-c2c(CC#N)ccc(C)c2C)c1C | -1 | x | -28 | 0 | x | x
CN(C)C(=O)CSc1cnc2ccccc2n1 | 1 | 2 | -4 | -6 | x | x
O=C(C1=C(O)C(=O)N(c2nccs2)C1c1ccccc1)c1cc2ccccc2o1 (stereo not drawn) | 9 | 7 | 66 | 3 | 95* | 71*
